High-throughput results deposited in PubChem BioAssay by several laboratories.
The list is not random: actives were taken first. Their share in the collection is about 2.8%.
JMJD2C inh – inhibitors of human GASC-1 (JMJD2C) demethylase | inhibition, % at 2.35 µM | GST-JMJD2C(1-420) H3K9me3 demethylation, DELFIA europium | 330,000 tested, 0.069% active | Q9H3R0;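 active = more than half of a compound's replicate wells show inhibition beyond 50%, single wells judged on their own value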;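 note: signal counts dimethyl H3K9 product captured on neutravidin plate; 0% = median of DMSO wells and 100% = 0.3 times that DMSO median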
T cell modulator – T cell immune modulation candidate; 2C CD8+ T cell-vesicle binding, flow cytometry; hits give low values; response (vesicle binding), % at 7 µM; 330,000 tested, 0.068% active;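 active = response, share of CD8 T cells binding vesicles, and their 90th percentile fluorescence all below set limits, cut at about 80% in these data, passing the limit was not always enough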;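 note: values below 100% mean blocked vesicle binding to the CD8+ T cells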
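Material: murine 2C transgenic CD8+ T lymphocytes / Also added: QL9-peptide-loaded Drosophila micro-vesicles bearing Ld, ICAM-1 and B7-1 / Schedule: binding step 1.5 h, 37 °C, antibody labelling 20 min, ice / Signal: flow cytometry, PE anti-B7-1 (FL2) versus Alexa647 anti-CD8 (FL8), PFA-fixed / Evaluation: percent CD8+ FL2 mean versus row control / Benchmarks: naked versus QL9-loaded vesicles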
GRIN3A LBD mod – modulates the human NR3A ligand-binding domain; Tm shift relative to glycine control, % at 25 µM; AID 1259313; NR3A LBD differential scanning fluorimetry, Tm shift; 0% = protein alone, 100% = glycine-bound protein; 340,000 tested, 2.5% active;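 active = melting temperature shift of at least 10% of the positive control shift, at one fixed dose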
Rtt109 HAT inh – C. albicans Rtt109 histone acetyltransferase inhibition; purified Rtt109/Vps75, ThioGlo CoA-SH fluorescence, 4 h; inhibition, % at 34.9 µM; 330,000 tested, 0.16% active; AID 540336;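 active = inhibition of at least 50% in every replicate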
Target sequence (Q5AAJ8 whole entry, looked up): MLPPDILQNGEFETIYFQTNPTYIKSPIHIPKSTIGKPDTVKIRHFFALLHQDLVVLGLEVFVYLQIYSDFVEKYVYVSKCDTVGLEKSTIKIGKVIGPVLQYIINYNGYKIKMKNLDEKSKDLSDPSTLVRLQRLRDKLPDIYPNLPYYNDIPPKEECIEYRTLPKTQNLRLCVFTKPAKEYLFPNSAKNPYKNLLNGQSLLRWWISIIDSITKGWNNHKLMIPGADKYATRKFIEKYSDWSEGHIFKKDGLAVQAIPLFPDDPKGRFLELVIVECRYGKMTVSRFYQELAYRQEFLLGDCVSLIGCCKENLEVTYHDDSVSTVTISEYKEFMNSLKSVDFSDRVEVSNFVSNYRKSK
* = called active by the depositor; i = inactive; . = no result given.

SMILES	JMJD2C inh	T cell modulator	GRIN3A LBD mod	Rtt109 HAT inh
CCOC(=O)C(=Cc1cc(=O)c(OC)co1)C(=O)OCC	5	.	-2	78*
Cc1ccc(S(=O)(=O)N(C)CC(=O)N2CCN(Cc3ccccc3)CC2)cc1	-5	357	0	-3
CN(CCc1ccccc1)C(=O)c1ccc(NC(=O)Cc2ccc(NC(=O)C3CCCN(C(=O)C4CCC4)C3)cc2)cc1 (stereo unspecified)	.	.	-1	6
COc1ccc(CC(=O)Nc2cccc(SC)c2)cc1	-17	223	16*	8
c1ccc(C(Cc2nc(-c3cccnc3)no2)c2ccccc2)cc1	-2	260	1	0
CCN(CC)c1ccc(/C=N/NC(=O)c2nnn(-c3nonc3N)c2C(C)C)c(O)c1	31	362	19*	1
O=C(CCCCn1ccc(=O)[nH]c1=O)Nc1ccc(C(=O)O)c(O)c1	.	.	-1	4
Cc1cc([N+](=O)[O-])c2[nH]c(C(=O)N/N=C/c3ccccc3C(=O)O)c(-c3ccccc3)c2c1	-3	.	29*	-3
O=C(N/N=C/c1ccc(O)cc1)c1[nH]c2ccc(Br)cc2c1-c1ccccc1	1	196	29*	6
NC(=O)c1ccsc1NC(=O)COC(=O)c1ccccc1F	.	278	1	0
COc1ccc(Cn2c(CO)cnc2SCC(=O)Nc2cccc(NC(C)=O)c2)cc1	-3	332	0	22
C=CCOc1ccc(C2/C(=C(\O)c3ccc4c(c3)CC(C)O4)C(=O)C(=O)N2CCN2CCOCC2)cc1OCC (stereo unspecified)	-5	i	-3	7
CCn1cc(CNC(=O)c2cc(COc3ccc(F)cc3Cl)on2)cn1	1	124	116*	1
Cc1ccc(C(=O)Nc2nnc(-c3ccc(C(C)(C)C)cc3)s2)cc1	-63	262	10*	.
O=C(Cc1cccc(NC(=O)C2CCN(S(=O)(=O)c3cccc([N+](=O)[O-])c3)CC2)c1)Nc1cccc(C(=O)N2CCCCC2)c1	.	.	11*	-3
S=C(NCCc1ccccc1)Nc1cnc2ccccc2c1	4	94	14*	5
O=C1CCC(=O)N1c1ccc(-c2nc3ccccc3s2)cc1	17	226	2	52*
Fc1c(F)c(C(F)(F)F)c(F)c(F)c1N/N=C\c1cccs1	2	191	22*	4
Clc1ccc2[nH]cc(-c3nnnn3-c3ccc4ccccc4c3)c2c1	-8	243	29*	0
C=CCN([C@@H](CC(C)C)C(=O)OC)S(=O)(=O)N(CC=C)[C@@H](CC(C)C)C(=O)OC	0	485	1	2
CC1CC(CCC(=O)NC(=S)Nc2ccc(Cl)cn2)C(=O)O1 (stereo unspecified)	1	166	16*	.
Cc1nc([N+](=O)[O-])c(C(=O)OCc2ccccc2C#N)n1C	-3	i	0	-2
O=C(N/N=C/c1c[nH]c2ccccc12)c1ccc2c(c1)OCCO2	2	166	11*	11
COc1ccc(S(=O)(=O)N2CCN(C(=O)CNC(=O)c3ccc4c(c3)OCO4)CC2)cc1	-1	554	0	-6
COc1ccc(-c2cccc(NC(=O)c3ccc4c(c3)OCO4)c2)nn1	-5	197	-23	-9
SMILES	JMJD2C inh	T cell modulator	GRIN3A LBD mod	Rtt109 HAT inh
O=C(CSCc1cccc(Cl)c1)OCc1nc2ccsc2c(=O)[nH]1	2	620	-1	5
O=C(COC(=O)c1ccc(O)cc1O)Nc1ccc2ccccc2c1	-3	903	14*	8
O=C(CCc1nnc2ccc(N3CCOCC3)nn12)Nc1ccc(F)cc1F	1	270	4	-3
Cc1cc(=O)[nH]c(SCC(=O)Nc2ncc(S(=O)(=O)c3ccc([N+](=O)[O-])cc3)s2)n1	42	181	-3	0
COc1cc(/C=N/NC(=O)c2nnn(-c3nonc3N)c2C(C)C)ccc1OCc1ccc(F)cc1	10	244	31*	0
CN(C)Cc1c(C(=O)N/N=C/c2ccoc2)nnn1-c1nonc1N	4	234	5	-4
COC(C[C@@H]1O[C@@H]1[C@H](O)[C@@H](C)OCc1ccccc1)OC	-2	577	-1	12
COc1ccc(OC)c(-c2csc(NC(=O)CSc3ccccc3)n2)c1	0	656	5	-13
O=C(NCC(c1ccco1)N1CCc2ccccc21)C(=O)Nc1ccc(F)cc1F (stereo unspecified)	15	458	2	7
O=C(NCCCN1CCOCC1)c1ccc(Cl)c([N+](=O)[O-])c1	3	112	1	.
CCOC(=O)Nc1cccc(Nc2ccccc2)c1	3	688	27*	-7
CN(C)CCCNC(=S)NCC(c1ccc(Cl)cc1Cl)c1c[nH]c2ccccc12 (stereo unspecified)	-2	441	-2	23
O=C(Nc1ccc(S(=O)(=O)Nc2ncccn2)cc1)c1ccccc1NS(=O)(=O)c1ccc(F)cc1	8	525	-1	-8
Cc1ccc2nc(C)c(C(=O)N/N=C/c3ccco3)cc2c1	-1	259	11*	-3
O=C1/C(=C\c2cc(Cl)c(O)c(Cl)c2)SC(=S)N1Cc1ccccc1	3	450	-3	-11
Nc1nonc1-n1nnc(C(=O)N/N=C/c2ccccc2)c1CSc1ccccc1	1	382	35*	.
Cc1[nH]c2ccccc2c1/C=N/NC(=O)c1cccc(Br)c1	-6	525	16*	11
NC(=O)c1ccc(SCC(=O)OCC(=O)NCc2cccs2)c([N+](=O)[O-])c1	2	338	0	3
COc1ccc(C(CNC(=O)c2cccc(S(=O)(=O)Nc3ccc(F)cc3)c2)N2CCCCC2)cc1 (stereo unspecified)	.	.	3	8
CCN(CC(=O)Nc1ccc(NC(C)=O)cc1)C(=O)c1cccc(S(=O)(=O)N2CCc3ccccc3C2)c1	-1	530	2	9
Cc1ccc(-c2[nH]nc(N)c2N=Nc2ccccc2C)cc1	4	572	44*	-4
COc1ccc(N2CCN(C(=O)CSc3nnc(-c4cccnc4)n3-c3ccc(F)cc3)CC2)cc1	4	486	0	6
Cc1nn(-c2ccccc2)c(Cl)c1C(=O)OCC(=O)N(C)c1c(N)n(Cc2ccccc2)c(=O)[nH]c1=O	-15	290	0	1
Cc1cc(Cl)ccc1Nc1ncccc1C(N)=O	1	0	151*	0
CC1CCC2(CC1)NC(=S)N(c1ccccc1)N2 (stereo unspecified)	-1	305	9	95*
SMILES	JMJD2C inh	T cell modulator	GRIN3A LBD mod	Rtt109 HAT inh
COc1ccc(CC(=O)NNC(=O)COc2ccc(F)cc2)cc1S(=O)(=O)N1CCOCC1	5	452	-4	6
Cc1nc2c([nH]c3ccc(Br)cc32)s1	-22	0	15*	-11
Cc1ccc(C2=NN(C(=O)C3CCCO3)C(c3ccco3)C2)cc1 (stereo unspecified)	-8	219	0	-2
CCOc1cc(NC(=S)Nc2ccc(Cl)cc2)c(OCC)cc1NC(C)=O	-4	138	-1	-2
CCOc1ccc(/C=C(\C#N)C(=O)NCC2CCCO2)cc1OCC (stereo unspecified)	4	169	13*	7
CCOc1ccc(/C=N/NC(=O)c2[nH]ncc2Br)c(O)c1	11	135	27*	-10
